Measured values: ChEMBL document CHEMBL4715732, “4-Phenylureido/thioureido-substituted 2,2-dimethylchroman analogs of cromakalim bearing a bulky 'carbamate' moiety at the 6-position as potent inhibitors of glucose-sensitive insulin secretion” (Eur J Med Chem, 2016)
pEC50, pIC50: −log10 of the molar value. The source made the active and inactive calls. No cut-off for these calls is given here.

What was measured:
Rattus norvegicus [1] = species on record: Rattus norvegicus; assay: Activation of ATP-sensitive potassium channel in perifused Wistar rat pancreatic islets assessed as increase in extracellular K+ concentration at 10 uM measured up to 90 mins in presence of 2.8 mM glucose and extracellular Ca2+ by scintillation counting method; details: filed as opener, time min <=90
In short: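 Rat islets were perifused in 2.8 mM glucose with extracellular Ca2+. Extracellular K+ was raised from 5 to 50 mM, and 45Ca outflow was measured with or without agent (10 μM) present continuously. Values are mean ± SEM of 10 individual experiments.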

[2] = Residual glucose-induced insulin secretion in Wistar rat pancreatic islets at 0.1 uM incubated for 90 mins in presence of 16.7 mM glucose by radioimmunological assay relative to control; details: Pancreatic islet, 1.5 h
Rattus norvegicus [3] = species on record: Rattus norvegicus; assay: Activation of ATP-sensitive potassium channel in perifused Wistar rat pancreatic islets assessed as increase in 86Rb outflow at 10 uM measured up to 90 mins by scintillation counting method; details: filed as opener, time min <=90
Pancreatic islet [4] = assay: Increase in intracellular Ca2+ concentration under deprived extracellular calcium and physiological condition in Wistar rat pancreatic islets at 10 uM measured up to 30 mins in presence of 2.8 mM extracellular glucose concentration by Fura-2 dye based fluorescence assay; type: functional, tissue-based; details: time min <=30
In short: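 Fura-2-loaded single rat islet cells were kept at 2.8 mM glucose in medium with or without extracellular calcium. Agent was added at 10 μM and fluorescence intensity was monitored.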

Aorta [5] = assay: Myorelaxant activity in aortic rings isolated from Wistar rat assessed as reduction in KCl-induced contractions measured after 60 mins in presence of 80 mM KCl by force-displacement transducer; type: functional, tissue-based
In short: (§1)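 Endothelium-free rat aorta rings were contracted with 30 mM or 80 mM K+, with 1 or 10 μM glibenclamide present for some 30 mM series. Agent was applied cumulatively. EC50 is the concentration giving 50% relaxation of the KCl-induced contraction, reported as mean ± SEM (n).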

Rattus norvegicus [6] = species on record: Rattus norvegicus; assay: Activation of ATP-sensitive potassium channel in perifused Wistar rat pancreatic islets assessed as inhibition of 45Ca outflow at 10 uM measured up to 90 mins in presence of 16.7 mM glucose and extracellular Ca2+ by scintillation counting method; details: filed as opener, time min <=90
In short: (§2)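 Rat islets were prelabeled with 45Ca and perifused throughout with 16.7 mM glucose. Basal medium either contained extracellular Ca2+ or was Ca2+-free and enriched with 0.5 mM EGTA. Agent was added at 10 μM, and 45Ca outflow and insulin release were followed. Values are mean ± SEM of 5-6 individual experiments.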

Rattus norvegicus [7] = species on record: Rattus norvegicus; assay: Activation of ATP-sensitive potassium channel in perifused Wistar rat pancreatic islets assessed as increase in 86Rb outflow at 10 uM measured up to 90 mins in basal media containing 5.6 mM glucose and glibenclamide by scintillation counting method; details: time min <=90
In short: (§3)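 Rat islets were perifused throughout in basal medium with 5.6 mM glucose and extracellular Ca2+, with or without the KATP blocker glibenclamide (10 μM). Test agent was added at 10 μM and 86Rb outflow was followed. Values are mean ± SEM of 6 individual experiments.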

Rattus norvegicus [8] = species on record: Rattus norvegicus; assay: Activation of ATP-sensitive potassium channel in perifused Wistar rat pancreatic islets assessed as increase in 86Rb outflow at 10 uM measured up to 90 mins by scintillation counting method; details: filed as opener, time min <=90; remark: listed apart in the source
Rattus norvegicus [9] = species on record: Rattus norvegicus; assay: Activation of ATP-sensitive potassium channel in perifused Wistar rat pancreatic islets assessed as increase in extracellular K+ concentration at 10 uM measured up to 90 mins in presence of 2.8 mM glucose and absence of extracellular Ca2+ by scintillation counting method; details: filed as opener, time min <=90
[10] = Residual glucose-induced insulin secretion in Wistar rat pancreatic islets at 1 uM incubated for 90 mins in presence of 16.7 mM glucose by radioimmunological assay relative to control; details: Pancreatic islet, 1.5 h
Pancreatic islet [11] = assay: Increase in intracellular Ca2+ concentration under deprived extracellular calcium and physiological condition in Wistar rat pancreatic islets at 10 uM measured up to 30 mins in presence of 20 mM extracellular glucose concentration by Fura-2 dye based fluorescence assay; type: functional, tissue-based; details: time min <=30
In short: (§4)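 Single rat pancreatic islet cells were loaded with fura-2 and cytosolic Ca2+ was read as the 340:380 nm fluorescence ratio. Glucose was raised from 2.8 to 20 mM, in medium with or without external calcium. Agent (10 μM) was added afterwards, during the sustained phase.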

[12] = Residual 16.7 mM glucose-induced insulin secretion in Wistar rat pancreatic islets at 0.5 uM incubated for 90 mins in presence of glucose by radioimmunological assay relative to control; details: Pancreatic islet, 1.5 h
[13] = Residual glucose-induced insulin secretion in Wistar rat pancreatic islets at 10 uM incubated for 90 mins in presence of 16.7 mM glucose by radioimmunological assay relative to control; details: Pancreatic islet, 1.5 h
Rattus norvegicus [14] = species on record: Rattus norvegicus; assay: Ratio of EC50 for vasorelaxant activity in aortic rings isolated from Wistar rat assessed as reduction in KCl-induced contractions measured after 60 mins in presence of 80 mM KCl by force-displacement transducer to IC50 for inhibition of 16.7 mM glucose-induced insulin secretion in Wistar rat pancreatic islets incubated for 90 mins in presence of glucose by radioimmunological assay; type: functional
Pancreatic islet [15] = assay: Decrease in cytosolic Ca2+ concentration during sustained phase in Wistar rat pancreatic islets at 10 uM measured up to 30 mins in presence of 2.8 to 20 mM extracellular glucose concentration by Fura-2 dye based fluorescence assay; type: functional, tissue-based; details: time min <=30; in short: as §4
Rattus norvegicus [16] = species on record: Rattus norvegicus; assay: Activation of ATP-sensitive potassium channel in perifused Wistar rat pancreatic islets assessed as increase in 45Ca efflux at 10 uM measured up to 90 mins in presence of 2.8 mM glucose and absence of extracellular Ca2+ by scintillation counting method; details: filed as opener, time min <=90
In short: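 Perifused rat islets carrying 45Ca were exposed to 2.8 mM glucose in medium with or without extracellular Ca2+. Agent was added at 10 μM and 45Ca outflow was monitored.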

Aorta [17] = assay: Myorelaxant activity in aortic rings isolated from Wistar rat assessed as reduction in 30 mM KCl-induced contractions in presence of 1 uM KATP channel blocker glibenclamide; type: functional, tissue-based; in short: as §1
Rattus norvegicus [18] = species on record: Rattus norvegicus; assay: Activation of ATP-sensitive potassium channel in perifused Wistar rat pancreatic islets assessed as inhibition of insulin secretion at 10 uM measured up to 90 mins in presence of 16.7 mM glucose by scintillation counting method; details: filed as opener, time min <=90; in short: as §2
Rattus norvegicus [19] = species on record: Rattus norvegicus; assay: Activation of ATP-sensitive potassium channel in perifused Wistar rat pancreatic islets assessed as increase in [45]Ca efflux at 10 uM measured up to 90 mins in presence of 16.7 mM glucose and absence of extracellular Ca2+ by scintillation counting method; details: filed as opener, time min <=90; in short: as §2
[20] = (§5) Inhibition of glucose-induced insulin secretion in Wistar rat pancreatic islets incubated for 90 mins in presence of 16.7 mM glucose by radioimmunological assay; type: functional, tissue-based; details: Pancreatic islet, 1.5 h
In short: (§6)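 Rat pancreatic islets were incubated with 16.7 mM glucose, with test concentrations added to the medium (0.1, 0.5, 1 and 10 μM). Insulin release is given as a percentage of the control (no drug, 16.7 mM glucose), as mean ± SEM with n = number of samples. IC50 is the concentration giving a 50% reduction of the secretory response to glucose.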

Pancreatic islet [21] = assay: as §5; type: functional, tissue-based; in short: as §6
Aorta [22] = assay: Myorelaxant activity in aortic rings isolated from Wistar rat assessed as reduction in 80 mM KCl-induced contractions; type: functional, tissue-based; in short: as §1
Aorta [23] = assay: Myorelaxant activity in aortic rings isolated from Wistar rat assessed as reduction in 30 mM KCl-induced contractions in presence of 10 uM KATP channel blocker glibenclamide; type: functional, tissue-based; in short: as §1
Rattus norvegicus [24] = species on record: Rattus norvegicus; assay: Activation of ATP-sensitive potassium channel in perifused Wistar rat pancreatic islets assessed as increase in 86Rb outflow at 10 uM measured up to 90 mins by scintillation counting method; details: filed as opener, time min <=90; in short: as §3

Structure (SMILES): CC(C)(C)OC(=O)Nc1ccc2c(c1)C(NC(=O)Nc1cccc(C#N)c1)CC(C)(C)O2 (racemic)
- Activity (Rattus norvegicus [1]): Active
- residual insulin secretion at 0.1 µM [2]: 82%
- Activity (Rattus norvegicus [3]): Active
- Activity (Pancreatic islet [4]): Active
- Activity (Aorta [5]): Dose-dependent effect
- pEC50 (Aorta [5]; 1 h, in the assay text read “30 mM KCl” for “80 mM KCl”): 4.98
- Activity (Rattus norvegicus [6]): Active
- Activity (Rattus norvegicus [7]): inactive
- Activity (Rattus norvegicus [8]): Active
- Activity (Rattus norvegicus [9]): Active
- residual insulin secretion at 1 µM [10]: 15.6%
- Activity (Pancreatic islet [11]): Active
- residual insulin secretion at 0.5 µM [12]: 28.6%
- residual insulin secretion at 10 µM [13]: 7.4%
- Ratio (Rattus norvegicus [14]): 44
- Activity (Pancreatic islet [15]): Active
- Activity (Rattus norvegicus [16]): Active
- pEC50 (Aorta [17]): 4.94
- Activity (Rattus norvegicus [18]): Active
- Activity (Rattus norvegicus [19]): Active
- pIC50 [20]: 6.62
- inhibition (Pancreatic islet [21]): Dose-dependent effect
- pEC50 (Aorta [22]): 4.91
- pEC50 (Aorta [23]): 5.03
- Activity (Rattus norvegicus [24]): Active
